Hits are enriched below; roughly 2.2% of the tested compounds scored in any of these assays.
V-ATPase pH = regulators of yeast V-ATPase proton pumping, primary screen, pHLuorin cytosolic pH fluorescence; S. cerevisiae; response, % at 10 µM; 0.37% of 350,000 active; AID 504577, 2011; in the data active = response mostly above about 7.3%, no sharp cut-off; inactive = mostly below about 5.4%; note: actives read high
Granule exo inh = LAMP-1 surface exposure blockers, TALL-104 cells – cell-based, flow cytometry, MLPCN library, primary screen; TALL-104 LAMP-1 surface exposure; cells stimulated with thapsigargin and PMA; inhibition, % at 10 µM; 0.66% of 360,000 active; AID 651702, 2012;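 active = inhibition above about 55%, limit read from the data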
ARFGAP1 inhibitor = inhibitors of rat ARFGAP1 GAP activity, primary screen, biochemical, fluorescence polarization, GDP tracer; Arfgap1-stimulated ARF1 GTP hydrolysis, GDP FP detection; AID 651572, 2012; inhibition, % at 16.5 µM; ADP-ribosylation factor GTPase-activating protein 1 (Rattus norvegicus), Q62848; 0.26% of 360,000 active;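 active = inhibition above a per-plate limit, mean inhibition of low control wells plus 3 SD, cut at about 25% in these data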
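Material: rat Arfgap1 GAP domain (His6, aa 1-136), purified enzyme. Also added: human ARF1(Δ1-17)-GTP substrate. Compound dosing: 16.5 µM single point, 1.26% DMSO. Timing: enzyme reaction 120 min at 25 °C after 20 min preincubation. Signal: GDP detection by fluorescence polarization. Read-out basis: percent inhibition of GAP-stimulated GDP formation, scaled between DMSO and no-Arfgap1 medians.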
CendR NRP1 mod = modulators of CendR peptide binding to NRP-1, primary screen, biochemical, fluorescence polarization, uHTS; Neuropilin-1 (Homo sapiens), O14786; FAM-RPARPAR peptide binding to NRP-1; inhibition, % at 25 µM; 0.85% of 360,000 active; AID 602438, 2012;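 active = inhibition or corrected inhibition above about 18%, plus a signal ratio from 0.5 to 1.5, limit read from the data, passing the limit was not always enough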
Target sequence (O14786 whole entry, looked up): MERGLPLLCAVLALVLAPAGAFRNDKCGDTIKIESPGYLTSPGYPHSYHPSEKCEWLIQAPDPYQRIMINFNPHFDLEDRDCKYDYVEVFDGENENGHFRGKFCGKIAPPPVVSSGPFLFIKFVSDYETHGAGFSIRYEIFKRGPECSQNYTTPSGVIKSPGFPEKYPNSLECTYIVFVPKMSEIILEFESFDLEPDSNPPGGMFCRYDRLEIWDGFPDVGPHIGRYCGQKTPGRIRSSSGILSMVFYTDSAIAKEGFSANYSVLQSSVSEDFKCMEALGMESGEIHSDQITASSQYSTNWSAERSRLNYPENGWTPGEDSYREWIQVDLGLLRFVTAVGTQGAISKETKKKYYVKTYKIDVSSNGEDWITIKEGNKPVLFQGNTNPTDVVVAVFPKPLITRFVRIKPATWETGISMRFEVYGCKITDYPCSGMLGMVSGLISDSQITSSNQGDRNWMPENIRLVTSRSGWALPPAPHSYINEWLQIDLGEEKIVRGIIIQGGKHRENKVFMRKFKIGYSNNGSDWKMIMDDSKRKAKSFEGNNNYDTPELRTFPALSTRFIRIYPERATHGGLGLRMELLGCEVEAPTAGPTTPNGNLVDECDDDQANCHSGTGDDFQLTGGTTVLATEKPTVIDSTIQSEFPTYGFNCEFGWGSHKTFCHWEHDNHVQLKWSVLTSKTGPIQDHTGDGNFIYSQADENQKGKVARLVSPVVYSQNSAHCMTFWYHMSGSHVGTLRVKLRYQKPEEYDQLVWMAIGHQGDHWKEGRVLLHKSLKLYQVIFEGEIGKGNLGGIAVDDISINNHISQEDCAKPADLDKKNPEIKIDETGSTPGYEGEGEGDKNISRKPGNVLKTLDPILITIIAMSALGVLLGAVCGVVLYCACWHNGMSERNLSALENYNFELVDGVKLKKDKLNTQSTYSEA
ASAP1 GAP inh = inhibitors of human ASAP1 ArfGAP activity, primary screen, biochemical, fluorescence polarization; Arf-GAP with SH3 domain, ANK repeat and PH domain-containing protein 1 (Homo sapiens), …; ASAP1-stimulated ARF1 GTP hydrolysis, GDP FP detection; inhibition, % at 16.5 µM; 0.19% of 360,000 active; AID 624377, 2012; in the data active = inhibition above about 25%
ASAP1 GAP conf = ASAP1 GAP activity inhibitors, confirmation, biochemical, fluorescence polarization, human, triplicate; shares compounds with ASAP1 GAP inh; inhibition, % at 16.5 µM; ASAP1-stimulated Arf1 GTPase, GDP fluorescence polarization; AID 624431, 2012; 37% of 620 active;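 active = mean inhibition over triplicates exceeds the hit threshold derived for the earlier primary screening run, cut at about 25% in these data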
Each line names hits and unclear results; the compound was inactive in the other large screens (follow-up assays come after a bar, where shown).

COc1ccc(NC(=O)COc2ccccc2)cc1Cl	none
COc1cccc(-c2onc3ccc(C(=O)/C=C/N(C)C)cc23)c1	ASAP1 GAP inh 35.5 | ASAP1 GAP conf 51.3
Cc1cccc(N=Nc2c(N)n[nH]c2-c2ccc(Cl)cc2)c1	ASAP1 GAP inh 26.2 | ASAP1 GAP conf inactive
CCOc1ccccc1CNC(=O)Cn1ccc2cc(S(=O)(=O)N3CCCCCC3)ccc21	none
N#CC(c1cccc([N+](=O)[O-])c1)C(CC(=O)c1ccccc1)c1ccccc1 (centres undefined)	none
Cc1cccc(/C=N/NC(=O)C(C)Nc2cccc3ccccc23)n1 (centres undefined)	ASAP1 GAP inh 29.0 | ASAP1 GAP conf inactive
C[C@H]1CN([C@@H](C)CO)C(=O)CCCn2cc(nn2)CO[C@@H]1CN(C)C(=O)c1ccncc1	none
COc1ccc(C(=O)Nc2nc3cc4c(cc3s2)OCO4)c(OC)c1	ASAP1 GAP inh 31.4 | ASAP1 GAP conf 41.4
O=C(NCc1ccccc1)[C@@H]1CCCN1C(=O)[C@H]1CCCN1C(=O)c1ccccc1	none (no result: V-ATPase pH, Granule exo inh, CendR NRP1 mod)
S=c1[nH]nc(Cc2cccs2)n1-c1ccccc1Cl	ASAP1 GAP inh 25.8 | ASAP1 GAP conf inactive
Cc1ccc(Cl)c2sc(NC(=O)C3=COCCO3)nc12	ASAP1 GAP inh 26.8 | ASAP1 GAP conf inactive
O=C(Nc1ccc2ccccc2c1)C(=O)C1C(=O)Nc2ccccc21 (centres undefined)	ASAP1 GAP inh 25.1 (no result: V-ATPase pH, Granule exo inh, CendR NRP1 mod) | ASAP1 GAP conf inactive
O=C(COc1ccc(/C=N/NC(=O)c2cc3ccccc3o2)cc1Br)Nc1ccccc1	ASAP1 GAP inh 75.5 | ASAP1 GAP conf 83.7
CCCCCCCCCCCC(=O)c1c(O)cccc1O	ASAP1 GAP inh 28.0 | ASAP1 GAP conf inactive
COc1cccc(CC(=O)NCC2CCN(C(=O)C(=O)c3cccs3)CC2)c1	none (no result: V-ATPase pH, Granule exo inh, CendR NRP1 mod)
COC(=O)C1=C(C)N(Cc2ccco2)C(=O)N[C@@H]1c1cccc(C(F)(F)F)c1	none (no result: Granule exo inh, ARFGAP1 inhibitor, CendR NRP1 mod, ASAP1 GAP inh)
Cc1ccc(C(=O)O)cc1NC(=S)NC(=O)c1ccc(COc2ccccc2)cc1	none
Nc1ccc(N2CCCCC2)c2nonc12	CendR NRP1 mod 29.4, ASAP1 GAP inh 25.1 | ASAP1 GAP conf inactive
C[C@H](CCC(=O)O)[C@H]1CC[C@H]2[C@@H]3CC[C@@H]4C[C@H](O)CC[C@]4(C)[C@H]3C[C@H](O)[C@]12C	none
c1ccc2c(c1)c1c(c3ccccc32)CN2CCCC2C1 (centres undefined)	none
COc1ccc(/C=N/NC(=O)c2cc(-c3ccc4c(c3)OCO4)n[nH]2)cc1OC	ASAP1 GAP inh 26.0 | ASAP1 GAP conf 33.7
O=c1c2ccccc2sn1-c1ccc(S(=O)(=O)N2CCCCC2)cc1	ASAP1 GAP inh 25.3 | ASAP1 GAP conf inactive
COc1ccccc1N(C)S(=O)(=O)c1ccc(C(=O)Nc2cc(F)ccc2C)cc1	none
COc1ccc(-c2csc(NC(=O)c3ccccc3NS(=O)(=O)c3ccc(F)c(F)c3)n2)cc1	ASAP1 GAP inh 28.6 | ASAP1 GAP conf inactive
CC1CN(S(=O)(=O)c2ccc(NC(=O)c3cc(-c4ccccc4O)n[nH]3)cc2)CC(C)O1 (centres undefined)	ASAP1 GAP inh 25.9 | ASAP1 GAP conf inactive
CC1(C)CC(=O)C2=C(C1)Oc1ncn(CCO)c(=N)c1C2c1ccccc1 (centres undefined)	none
Cc1nn(-c2ccccc2)c(N2CCCC2)c1/C=N/NC(=S)Nc1ccc(F)cc1	ASAP1 GAP inh 27.0 | ASAP1 GAP conf inactive
CCN1C[C@@H]2[C@@H]3C(=O)N(Cc4ccccc4)C(=O)[C@@H]3[C@](Cc3ccccc3)(C1=O)N2C(=O)c1ccc(Cl)cc1	ASAP1 GAP inh 56.5 | ASAP1 GAP conf inactive
Cc1cc(C)c(S(=O)(=O)c2ccccc2)c(OC(=O)c2c(F)cccc2F)n1	ASAP1 GAP inh 25.6 | ASAP1 GAP conf inactive
CCOC(=O)c1ccc(-n2cccc2/C=C2\NC(=O)NC2=O)cc1	none
COc1ccccc1NC(=O)COC(=O)c1ccc2ccccc2n1	none
O=C(c1cccc(S(=O)(=O)Nc2ccc(F)cc2)c1)N1CCC1	none
